Measured values: the RNAGym collection of RNA variant scans (doi:10.1126/science.aae0568)
Variants at the floor of the assay were thinned out.

B1: tRNA (parent)
chain: GUUCCGUUGGCGUAAUGGUAACGCGUCUCCCUCCUAAGGAGAAGACUGCGGGUUCGAGUCCCGUACGGAACG

Variants of: B1
Test: yeast fitness relative to wild type (ratio to wild type); higher = fitter; tRNA-Arg(CCU), competitive growth, 37 C, YPD
Method in brief: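 Gene amplicons from the start population and from each of six end populations were read by 100-nucleotide paired-end sequencing. Those end populations came from pooled Saccharomyces cerevisiae strains carrying tRNA-Arg(CCU) gene variants at the native locus, competed in YPD at 37°C for 24 hours. Fitness relative to wild type was worked out from changes in genotype frequencies. Genotypes needed ≥ 100 starting reads, and estimates < 0.5 were set to 0.5.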

| Variant | yeast fitness |
| --- | --- |
| GUUUCGUUGGCGUACUGGUAACGCGUCUCCCUCCUAAGGAGAAGACUGCGCGUUCGGGUCCCGUACGGAACG | ≤ 0.5 |
| GUUUCGUUGGCGUAAUGGUGACGCGUCUCACUCCUAAGGAGAAGACUGCGGGUUCGAGUCCCGUACGGAACG | 0.81 |
| GUUUCGUUGGCGUAAUGGUUACGCGUCUCCCUCCUAAGGAGAAGAAUGCGGGUUCGAGUCCCGUACGGAACG | 1.02 |
| GUUUCGUUGGCGUAAUGGUCACGCGGCUCCCUCCUAAGGAGAAGACUGCGGGUUCGAGUCCCGUACGGAACG | 0.552 |
| GUUUCGUUGGCGUAAUGGUGACGCGUCCCCUUCCUAAGGAGAAGACUGCCGGUUUGAGUGCCAUAUGGAACG | 0.508 |
| GUUUCGUUGGCGUAAUGGUGACGCGUCUCCCUCCUAAGGAGAAGUCUGCGGGUUCGAGUCAUGUACGGAACG | 0.546 |
| GUUUCGUUGGCGUAAUGGUGACGCGUCUCCCUCCUAAGGAGAAGACUGCGGGUUCGAGUCCCGUACGGCACG | 0.817 |
| GUUUCGUUGGCGUAGUGGUAACCCGUCUCCCUCCUAUGGAGAAGACUGUGGGUUCGAGUCCCGUUCGGAACG | 0.525 |
| GUUUCGUUGGCGUACUGGUAACGCGUCUGGCUCCUAAGGAGACGACUGCGGGUUCGAGUCCCGUACGGAACG | ≤ 0.5 |
| GUUUCGUUGGCGUACUGGUAACGCGUCUCCCUCCUAAGGAGAGAACAGGGGGUUCGAGUCCCGUACGGAACG | ≤ 0.5 |
| GUUUCGUUGGCGUAAUGGUGACGCGUCUCCCUCCUAAGGAGAAGACUGCGGGUUCGAGUCCCGUACGGAACG | 0.979 |
| GUUUCGUUGGCGUAAUGGUUACGCGUCUCCCUCCUAAGGAGAAGACUGCGGGUUCGAGUCCCGUACGGAACG | 0.988 |
| GUUUCGUUGGCGUAAUGGUUACGCGUGUCGCCCCUAAGGAGAGGACUGCGGGUUCGAGUCCCGUCCGCAACG | ≤ 0.5 |
| GUUUCGUUGGCGUACUGGUAACGCGUCUCCCUCCUAAGGAGAAGACUGCGGGUUCGAGUCCCAUACGGAACG | ≤ 0.5 |
| GUUUCGUUGGCGUAGUGGUAACCCGUCUCCCUCCUAUGGAGAAGACUGCGGGUUCGAGUCACGUACGGAACG | ≤ 0.5 |
| GUUUCGUUGGCGUAUUGGUAACGCGUCUCCCUCCUAAGGAGAAGACUGCGGGUUCGAGUCCCGUAUGGAACG | 0.649 |
| GUUUCGUUGGCGUAUUGGUAACGCGUCCCCCUCCUAAGGAGAAGACUGCGGGUUCGGGUCCCGUACGGAACG | ≤ 0.5 |
| GUUUCGUUGGCGUAAUGGUUACGCGUCUCCCUCCUAAGGUGAAGACUGCGGGUUCGAGUCCCGUACCGAACG | ≤ 0.5 |
| GUUUCGUUGGCGUAAUGGUUACGCGUCUUCCUCCUAAGGAGAAGACUGCGGGUUCGAGUCCCGUACGGAACG | ≤ 0.5 |

| Variant | yeast fitness |
| --- | --- |
| GUUUCGUUGGCGUAAUGGUGACGCGUCUCCCGCCUAAGGAGACGUCUGCGGGUUCGAGUCCCGUACGGAACG | ≤ 0.5 |
| GUUUCGUUGGCGUACUGGUAACGCGUCUCCCUCCUAAGGAGAAGAUUGCGGGUUCGAGUCCCGUACGGAACG | 0.7 |
| GUUUCGUUGGCGUAUUGGUAACGCGUCUCCCUCCUAAGGAGAAGACUGCGGGUUCGAGUCCCGUACGAAACG | ≤ 0.5 |
| GUUUCGUUGGCGUAAUGGUCACGCGUCUCACUCCUAAGGAGAAGACUGCGGGUUAGAGUCCCGUACAGAACG | 0.53 |
| GUUUCGUUGGCGUAAUGGUCACGCGUCUCCCUCGUGAGGAGAAGACUGCGGGUUCGAGUCCCGUUCGGAACG | ≤ 0.5 |
| GUUUCGUUGGCGUAUUGGUAACGCGUCCCCCUCCUAAGGAGAAGACUGCGGGUUCGAGUCCCGUACGGAACG | 0.55 |
| GUUUCGUUGGCGUAGUGGUAACGCGUCUCCCUCCUAAGGAGAAGACUGCGGGUUCGAGUCCCGUACGGAACG | 0.997 |
| GUUUCGUUGGCGUAUUGGUAACGCGUCUCCCUCCUAAGGAGAAGACUGCGGGUUCGAGUCCCGUACGGAACG | 0.89 |
| GUUUCGUUGGCGUAUAGGUAACCCAUCUCCCUCCUAAGGAGAAGACUGCGGGUUCGUGUCCCGUACGGUACG | ≤ 0.5 |
| GUUUCGUUGGCGUAGUGGUAACCCGUCUCCCUCCUAUGGAGAAGACUGCGGGUUCGAGUCCCGUACGGAACG | ≤ 0.5 |
| GUUUCGUUGGCGUAAUGGUCACGCGUCUCCCUCCUAAGGAGAAGAUUGCGGGUUCGAGUCCCGUACGGAGCG | ≤ 0.5 |
| GUUUCGUUGGCGUACUGGUAACGCGUCUCCCUCCUAAGGAAAAGACUGCGGGUUCGAGUCCCCUACGGAACG | ≤ 0.5 |
| GUUUCGUUGGCGUACUGGUAACGCGUCUCCCUCCUAAGGAGAAGACUGCGGGUUCGAGUCCCGUACGGAUCG | 0.573 |
| GUUUCGUUGGCGUAUUGGUAACGCGUCUCCCUCCUAAGGAGCAGACUGCGGGUUCGUGUCCCGUACGGAACG | ≤ 0.5 |
| GUUUCGUUGGCGUACUGGUAACGCGUCUCGCUCCUAAGGAGAAGACUGCGGAUUCGAGUCCCGUCCGGAACG | ≤ 0.5 |
| GUUUCGUUGGCGUAUUGGUAACGCGUCUCCCUCCUAAGGAGAAGGCUGCGGGUUCGAGUCCGGUACGGAACG | ≤ 0.5 |
| GUUUCGUUGGCGUACUGGUAACGCGUCUCGCUCCUAAGGAGAAGACUGCGGGUUCGAGUCCCGUACGGCGCG | ≤ 0.5 |
| GUUUCGUUGGCGUAUUGGUCACACGUCUCCCUCCUAAGGAGAAGACUGCCGGUUCGAGUCCCGUACGGAACG | ≤ 0.5 |
| GUUUCGUUGGCGUAGUGGUAACACGUCUCCCUCGUAAGGAGAAGACUGCGGGUUCGAGUCCCGUACGGAACG | ≤ 0.5 |
